Screening data deposited in PubChem by Broad Institute.
The full list was thinned out, with hits kept by preference.
STK33 kinase inh: blocks human STK33 kinase activity | Q9BYT3 | purified STK33, MBP phosphorylation, ADP-Glo luminescence | inhibition, % at 10 µM | 0.073% of 320,000 active | AID 2661;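 active = inhibition at or above 25%, using the most active replicate where run in duplicate; inactive = inhibition below 25%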
DYRK1A inh: blocks rat Dyrk1A kinase activity; ADP-Glo luminescence, NFATc1 peptide; Q63470; AID 504441; inhibition, % at 12.5 µM; 0.43% of 310,000 active; in the data active = inhibition above about 50%;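 note: plate controls were vehicle with enzyme for no effect and no enzyme for full effect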
GSK3A inh: blocks human GSK-3 alpha kinase; P49840; ADP-Glo luminescence, 60 min; inhibition, % at 10 µM; 0.1% of 320,000 active; AID 2650;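 active = more than half of replicates show inhibition above 20%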;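 note: GST-tagged GSK-3 alpha with peptide substrate and 25 µM ATP; 0% = DMSO neutral wells and 100% = GW8510 positive control wells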
GSK3beta inhib: blocks human GSK3beta kinase activity; P49841; GST-GSK3beta kinase, ADP-Glo luminescence, 60 min; stronger effect = lower value; activity score (negative = inhibition), % at 10 µM; 0.038% of 300,000 active; AID 2097;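 active = more than half of replicate wells score below -50%, meaning over 50% inhibition versus plate controls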;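 note: 0% = median DMSO wells and -100% = median GW8510 positive control wells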
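Assay system: GST-tagged human GSK3beta kinase, cell-free; Input: 1.6 ng GSK3beta; Medium: Tris/MgCl2 kinase buffer; Timing: 60 min enzyme reaction, room temperature; Signal: ADP-Glo luminescence quantifying ADP generated by kinase; Evaluation: score relative to plate controls; Benchmarks: DMSO neutral wells and GW8510 at 20 µM as positive.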
CDK5 p35 inh: blocks human CDK5/p35 kinase activity | Q00535+Q15078 | Recombinant CDK5/p35, ADP-Glo luminescence, 60 min | inhibition, % at 10 µM | 0.01% of 330,000 active | AID 488839;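 active = highest replicate inhibition of at least 50% and at least 75% of replicates reaching 50%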;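 note: plate controls were DMSO neutral control for no effect and GW8510 at 10 µM for full effect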
Target sequence (Q00535 whole entry, looked up): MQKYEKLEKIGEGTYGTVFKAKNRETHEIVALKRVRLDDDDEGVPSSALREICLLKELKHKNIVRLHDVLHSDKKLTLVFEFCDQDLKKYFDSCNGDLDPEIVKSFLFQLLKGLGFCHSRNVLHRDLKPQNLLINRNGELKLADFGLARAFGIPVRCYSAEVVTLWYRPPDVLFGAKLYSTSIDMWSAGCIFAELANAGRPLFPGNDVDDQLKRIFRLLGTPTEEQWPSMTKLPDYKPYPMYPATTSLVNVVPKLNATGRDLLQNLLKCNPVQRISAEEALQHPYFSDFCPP
Target sequence (Q15078 whole entry, looked up): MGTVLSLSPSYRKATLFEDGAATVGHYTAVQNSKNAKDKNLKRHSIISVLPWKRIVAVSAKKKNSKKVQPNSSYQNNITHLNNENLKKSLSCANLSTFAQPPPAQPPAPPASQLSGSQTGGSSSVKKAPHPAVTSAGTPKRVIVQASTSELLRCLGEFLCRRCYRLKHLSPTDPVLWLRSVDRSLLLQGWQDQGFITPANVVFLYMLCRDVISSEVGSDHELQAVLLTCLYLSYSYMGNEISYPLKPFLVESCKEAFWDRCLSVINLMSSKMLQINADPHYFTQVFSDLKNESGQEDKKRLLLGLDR
* = called active by the depositor; x = no result shown.

SMILES | STK33 kinase inh | DYRK1A inh | GSK3A inh | GSK3beta inhib | CDK5 p35 inh
N=C1C(c2ccccc2)=C(O)CN1c1cccc(S(=O)(=O)NCc2ccco2)c1 | 0.0 | 5.4 | -0.9 | 0.2 | -0.7
COc1cc(C(=O)N2CCN(c3ccccn3)CC2)cc(OC)c1OC | 3.4 | 27.4 | 29.8 | -42.1 | 89.0*
N#Cc1c2n(c3c(=O)[nH]cnc13)CCCC2 | 1.7 | 1.9 | 19.6 | 1.1 | 3.0
OCCN1CCN(c2nc(-c3ccccc3O)nc3ccccc23)CC1 | 39.9* | 19.4 | 4.8 | -2.8 | 3.2
CN(C)Cc1c(O)ccc2c1O/C(=C\C=C\c1ccccc1)C2=O | 8.0 | 2.8 | 45.6 | -54.0* | 3.0
Cc1cc(N2CCN(C)CC2)nc2ccc(NC(=O)c3ccc(Br)o3)cc12 | 33.5* | 9.7 | 0.1 | -4.6 | 0.8
CCOc1ccc(-n2c(C)nc3cc(C(=O)NCc4ccc5c(c4)OCO5)ccc32)cc1 | 0.5 | -1.0 | -1.4 | 2.8 | -0.9
CCCN(CCC)CCCNC(=O)c1cc2cc3ccc(OC)cc3nc2o1 | -0.4 | 37.3 | 9.5 | -7.0 | 1.2
Cc1ccc(-c2nn(-c3ccccc3)cc2/C=N/O)cc1 | 3.3 | x | 77.8* | -52.0* | 1.3
O=C(O)Cn1cc(/C=N/Nc2ccc([N+](=O)[O-])cn2)c2ccccc21 | 9.6 | 18.0 | 62.6* | -40.8 | 5.4
CC12CCC(C(=O)OC3CCCCC3)(OC1=O)C2(C)C (centres undefined) | -1.0 | -6.1 | -0.5 | 0.4 | 1.7
C#CCOCCOCCOCCNc1nc(N2CCN(C(=O)CCCCCCCCCCNC(=O)[C@H](CCCCN)n3cc(CCO)nn3)CC2)nc(N2CCN(C(=O)CCCCCCCCCCNC(=O)[C@H](CCCN=C(N)N)n3cc(C[C@@H](C)CC)nn3)CC2)n1 | 14.3 | 19.0 | 19.2 | x | 8.6
N=C1/C(=C/c2ccc(-c3cccc(C(=O)O)c3)o2)C(=O)N=C2SC(CC(=O)N3CCOCC3)=NN12 | 6.4 | 79.2* | 4.0 | 3.8 | -1.2
COC(=O)/C(=N\OCc1ccc(C#N)cc1)c1c(C)nn(C)c1C | -0.8 | -1.2 | -0.3 | -15.0 | -0.5
CCN1CCN(c2cc(C)c3cc(NC(=O)c4ccc(Br)o4)ccc3n2)CC1 | 28.8* | 3.7 | -1.7 | 1.2 | 1.6
CCOC(=O)c1nnn(-c2nonc2N)c1-c1ccc(OC)cc1 | -0.7 | 11.1 | 57.7* | -40.3 | 0.7
CCC(C)NC(=O)C1CCCN(S(=O)(=O)c2ccc3c(c2)CC(C)N3C(C)=O)C1 (centres undefined) | -0.9 | -3.9 | 0.0 | -0.3 | -1.7
Cc1cc(O)c(C=O)c2c1C(=O)Oc1c(CO)c(O)c3c(c1O2)C(O)OC3=O (centres undefined) | 56.6* | 51.4* | 6.1 | x | 7.2
CCC(C)Nc1nc(N)c([N+](=O)[O-])c(NCCO)n1 (centres undefined) | 0.6 | 13.3 | 72.6* | -1.0 | 10.8
O=C(O)c1cc(-c2ccc(/C=N/Nc3ccc([N+](=O)[O-])cn3)o2)ccc1Cl | x | 38.1 | x | -62.7* | 6.5
Cc1ccc(S(=O)(=O)NCCCNS(=O)(=O)c2ccccc2)cc1 | -6.5 | 9.5 | -4.9 | -2.0 | 0.6
CCN(CC)Cc1c(C(=O)N/N=C/c2ccccn2)nnn1-c1nonc1N | 0.8 | -6.2 | 60.2* | -53.9* | 0.9
CCN1CCN(Cc2c(O)ccc3c2O/C(=C\C=C\c2ccccc2)C3=O)CC1 | -2.0 | -1.8 | -1.4 | -1.4 | 0.4
COc1ccc(-n2sc3c(c2=S)-c2cc(OC)ccc2NC3(C)C)cc1 | -1.4 | 1.5 | -0.8 | 0.8 | 0.5
Cc1cc(N2CCCCC2)nc2ccc(NC(=O)c3ccc(Br)o3)cc12 | 3.7 | 1.6 | 1.1 | -1.4 | -0.6
SMILES | STK33 kinase inh | DYRK1A inh | GSK3A inh | GSK3beta inhib | CDK5 p35 inh
COc1cccc2c1cc1c(=O)n(CC(=O)NCCCN3CCCCC3)nc(C)n12 | 0.0 | -1.9 | -1.0 | -60.3* | 0.6
O=C(CNS(=O)(=O)c1ccc(Br)cc1)Nc1ccc2c(c1)OCCO2 | x | 4.2 | x | 4.4 | -0.9
COc1ccc(OCCCC(=O)NCC(C)C)cc1 | 0.1 | -3.2 | -0.5 | 0.9 | 1.0
N=C1CCC(=N)c2c1c(O)c1ccccc1c2O | 32.6* | 39.9 | 21.1 | 0.9 | 2.5
COc1ccc2c(Cl)c(C(=O)N/N=C/c3ccc4c(c3)OCO4)sc2c1 | -2.2 | 11.7 | 1.7 | 0.6 | -1.0
COc1cccc(C2=NOC(C(=O)NC3CCCCC3)C2)c1 (centres undefined) | -0.1 | 1.8 | -1.3 | 2.0 | 1.0
CC(=O)Nc1cc(OC(C)=O)c2nonc2c1OC(C)=O | 2.4 | x | 68.3* | x | -2.3
N#Cc1c(Nc2ccccc2)[n+]([O-])c2ccc(Cl)cc2[n+]1[O-] | x | x | x | x | -0.6
Cc1ccc(CNc2nc(N)c([N+](=O)[O-])c(NCCO)n2)cc1 | 1.9 | x | 50.7* | -39.2 | 0.2
Cc1c(CN(C)C)c2c(n1C)C(=O)c1ccc(Br)cc1-2 | 1.5 | 35.8 | 54.8* | -37.5 | 4.4
Clc1cncc(Cl)c1N/N=C/c1ccncc1 | x | 5.9 | x | -30.1 | 52.1*
CCOC(=O)c1nnn(-c2nonc2N)c1-c1ccc(OCC)cc1 | -0.5 | 26.6 | 50.4* | -35.5 | 0.3
Cn1c(SCc2nnc(-c3ccc(F)cc3)o2)nnc1C1COc2ccccc2O1 (centres undefined) | -0.8 | 12.1 | 60.5* | -43.5 | 2.1
N#C/C(=N\Nc1c(Cl)cccc1Cl)C(=O)NN | 14.1 | 5.2 | 74.9* | -24.3 | -5.6
COC(=O)[C@]1(C)N[C@H](c2ccc(-c3cccc(Cl)c3)cc2)[C@@H]2C(=O)N(C)C(=O)[C@@H]21 | -0.4 | 8.9 | -2.1 | x | 1.0
O=C(Nc1ccc(Br)cc1)c1cc(-c2ccncc2)nc2ccccc12 | -1.7 | x | -0.3 | x | -1.9
Cc1ccc(Nc2nc(NCC3CCCO3)nc(N)c2[N+](=O)[O-])cc1C (centres undefined) | -1.1 | 4.4 | 3.4 | 0.5 | x
O=C(C(=O)N(Cc1ccccc1)Cc1ccccc1)c1c(-c2ccccc2)[nH]c2ccccc12 | x | x | x | x | -0.7
COc1cc(C2c3sc(=O)[nH]c3SC3C4CCC(C4)C23)ccc1O (centres undefined) | 0.6 | 0.1 | 77.6* | 2.6 | -4.1
CN(C)C/C=C/C(=O)Nc1cccc(-c2c[nH]c3ncnc(Oc4ccc(NC(=O)CC(=O)Nc5ccc(F)cc5)cc4F)c23)c1 | 62.5* | 68.5* | 1.5 | x | 0.5
Cn1c(C(=O)N2CCN(c3ncccn3)CC2)cc2c(=O)n(C)c3ccccc3c21 | -0.1 | 15.4 | x | -0.8 | 0.1
Fc1ccc(/C=N/Nc2ncnc3nc[nH]c23)cc1F | 7.6 | 25.4 | 64.6* | -21.2 | 13.9
N#Cc1c2n(c3c(=S)nc[nH]c13)CCCCC2 | 3.2 | 29.5 | 102.1* | -92.2* | 5.9
CCC1CCC2(CC1)NC(=O)N(CC(=O)NCc1ccccc1Cl)C2=O (centres undefined) | -0.1 | x | -4.5 | x | 0.0
COc1ccc(N2CSC3=C(C#N)C(c4cccs4)CC(=O)N3C2)cc1 (centres undefined) | 0.8 | 3.2 | 90.6* | -49.8 | 0.5
